Laboratory results taken from ChEMBL document CHEMBL1806421, “Design, synthesis and biological evaluation of urea derivatives from o-hydroxybenzylamines and phenylisocyanate as potential FabH inhibitors” (Bioorg Med Chem, 2011).
≈ marks a conversion by molar mass, not a printed value.

Legend:
[1] = target: T1, 3-oxoacyl-[acyl-carrier-protein] synthase 3 (Escherichia coli, UniProt C3TDZ2); assay: Inhibition of Escherichia coli FabH expressed in Escherichia coli DH10B cells assessed as incorporation of 3H signal in the product after 25 mins by liquid scintillation
T1 sequence (C3TDZ2 whole entry): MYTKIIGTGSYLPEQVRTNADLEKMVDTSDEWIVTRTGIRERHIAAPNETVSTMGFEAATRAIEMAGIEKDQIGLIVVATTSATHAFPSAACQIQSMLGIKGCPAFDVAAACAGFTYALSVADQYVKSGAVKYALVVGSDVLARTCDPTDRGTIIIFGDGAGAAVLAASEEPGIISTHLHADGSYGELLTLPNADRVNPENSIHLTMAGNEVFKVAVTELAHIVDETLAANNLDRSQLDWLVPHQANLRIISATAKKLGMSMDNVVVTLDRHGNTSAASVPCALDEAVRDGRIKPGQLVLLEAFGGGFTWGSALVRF
Procedure, shortened: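 Native E. coli FabH was expressed from pET30 in DH10B and purified by Q-Sepharose, MonoQ and hydroxyapatite chromatography at 4 °C. Reaction used 20 mM Na₂HPO₄ pH 7.0, 0.5 mM DTT, holo-ACP and 1 nM FabH. It was stopped with ice-cold 50% TCA (5 min on ice) and the protein pelleted. ³H incorporation was read by liquid scintillation. Inhibitors came from DMSO stock, with final DMSO ≤2%.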

[2] = Toxicity in erythrocytes assessed as hemolytic activity; assay type: cell-based; conditions: erythrocyte
[3] = test system: Escherichia coli; assay: Antibacterial activity against Escherichia coli ATCC 35218 after 24 hrs by MTT assay; assay type: functional; conditions: ATCC 35218, 24 h
Procedure, shortened: (§1)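 MIC by MTT colorimetry in Mueller-Hinton medium. Inoculum was about 10⁵ cfu/mL, added to serial dilutions made from DMSO solutions, then incubated at 37 °C for 24 h. MTT in PBS (0.01 mol/L, pH 7.4; 2 mg/mL) was added to each well. Dye was extracted with isopropanol containing 5% 1 mol/L HCl for 12 h at room temperature, and OD was read at 550 nm.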

[4] = test system: Pseudomonas fluorescens; assay: Antibacterial activity against Pseudomonas fluorescens after 24 hrs by MTT assay; assay type: functional; procedure, shortened: as §1
[5] = test system: Bacillus subtilis; assay: Antibacterial activity against Bacillus subtilis after 24 hrs by MTT assay; assay type: functional; procedure, shortened: as §1
[6] = test system: Staphylococcus aureus; assay: Antibacterial activity against Staphylococcus aureus after 24 hrs by MTT assay; assay type: functional; procedure, shortened: as §1

| SMILES | IC50 [1] [µM] | LC30 [2] [µg/mL] | MIC [3] [µg/mL] | MIC [4] [µg/mL] | MIC [5] [µg/mL] | MIC [6] [µg/mL] |
| --- | --- | --- | --- | --- | --- | --- |
| Nc1ccn([C@H]2CC[C@@H](COP(=O)(O)O)O2)c(=O)n1 | 2.1 | > 10000 |  |  |  |  |
| Oc1c(Br)cc(Br)cc1CNc1ccc(F)cc1 |  |  | 50 (≈ 133 µM) | 12.5 (≈ 33.3 µM) | 50 (≈ 133 µM) | 50 (≈ 133 µM) |
| Oc1ccc(Br)cc1CNc1ccccc1F |  |  | 25 (≈ 84.4 µM) | 6.25 (≈ 21.1 µM) | 50 (≈ 169 µM) | 25 (≈ 84.4 µM) |
| Oc1ccc(Br)cc1CNc1ccc(F)cc1 |  |  | 12.5 (≈ 42.2 µM) | 25 (≈ 84.4 µM) | 50 (≈ 169 µM) | 12.5 (≈ 42.2 µM) |
| Oc1ccc(Br)cc1CNc1ccccc1Cl |  |  | 12.5 (≈ 40 µM) | 25 (≈ 80 µM) | 50 (≈ 160 µM) | 6.25 (≈ 20 µM) |
| Oc1ccc(Br)cc1CNc1ccccc1Br |  |  | 25 (≈ 70 µM) | 25 (≈ 70 µM) | 50 (≈ 140 µM) | 50 (≈ 140 µM) |
| Oc1ccc(Br)cc1CNc1ccc(Br)cc1 |  |  | 25 (≈ 70 µM) | 12.5 (≈ 35 µM) | 25 (≈ 70 µM) | 25 (≈ 70 µM) |
| Cc1ccc(NCc2cc(Br)ccc2O)cc1 |  |  | 50 (≈ 171 µM) | 50 (≈ 171 µM) | 50 (≈ 171 µM) | 50 (≈ 171 µM) |
| COc1ccc(NCc2cc(Br)ccc2O)cc1 |  |  | 50 (≈ 162 µM) | 50 (≈ 162 µM) | 50 (≈ 162 µM) | 50 (≈ 162 µM) |
| Oc1c(Br)cc(Br)cc1CNc1ccccc1F |  |  | 50 (≈ 133 µM) | 50 (≈ 133 µM) | 50 (≈ 133 µM) | 25 (≈ 66.7 µM) |
| Oc1c(Br)cc(Br)cc1CNc1ccccc1Cl |  |  | 25 (≈ 63.9 µM) | 50 (≈ 128 µM) | 6.25 (≈ 16 µM) | 25 (≈ 63.9 µM) |
| Oc1c(Br)cc(Br)cc1CNc1ccc(Cl)cc1 |  |  | 25 (≈ 63.9 µM) | 12.5 (≈ 31.9 µM) | 12.5 (≈ 31.9 µM) | 12.5 (≈ 31.9 µM) |
| Oc1c(Br)cc(Br)cc1CNc1ccccc1Br |  |  | 12.5 (≈ 28.7 µM) | 50 (≈ 115 µM) | 50 (≈ 115 µM) | 50 (≈ 115 µM) |
| Oc1c(Br)cc(Br)cc1CNc1ccc(Br)cc1 |  |  | 25 (≈ 57.3 µM) | 50 (≈ 115 µM) | 50 (≈ 115 µM) | 50 (≈ 115 µM) |
| Cc1ccc(NCc2cc(Br)cc(Br)c2O)cc1 |  |  | 50 (≈ 135 µM) | 50 (≈ 135 µM) | 50 (≈ 135 µM) | 50 (≈ 135 µM) |
| COc1ccc(NCc2cc(Br)cc(Br)c2O)cc1 |  |  | 50 (≈ 129 µM) | 50 (≈ 129 µM) | 25 (≈ 64.6 µM) | 50 (≈ 129 µM) |
| O=C(Nc1ccccc1)N(Cc1cc(Br)ccc1O)c1ccccc1F | 37.4 | > 10000 | 12.5 (≈ 30.1 µM) | 25 (≈ 60.2 µM) | 25 (≈ 60.2 µM) | 50 (≈ 120 µM) |

| SMILES | IC50 [1] [µM] | LC30 [2] [µg/mL] | MIC [3] [µg/mL] | MIC [4] [µg/mL] | MIC [5] [µg/mL] | MIC [6] [µg/mL] |
| --- | --- | --- | --- | --- | --- | --- |
| O=C(Nc1ccccc1)N(Cc1cc(Br)ccc1O)c1ccc(F)cc1 | 6.6 | > 10000 | 1.56 (≈ 3.76 µM) | 6.25 (≈ 15.1 µM) | 6.25 (≈ 15.1 µM) | 3.13 (≈ 7.54 µM) |
| O=C(Nc1ccccc1)N(Cc1cc(Br)ccc1O)c1ccccc1Cl | 21.8 | > 10000 | 6.25 (≈ 14.5 µM) | 25 (≈ 57.9 µM) | 6.25 (≈ 14.5 µM) | 3.13 (≈ 7.25 µM) |
| O=C(Nc1ccccc1)N(Cc1cc(Br)ccc1O)c1ccc(Cl)cc1 | 4.7 | > 10000 | 1.56 (≈ 3.61 µM) | 3.13 (≈ 7.25 µM) | 6.25 (≈ 14.5 µM) | 1.56 (≈ 3.61 µM) |
| O=C(Nc1ccccc1)N(Cc1cc(Br)ccc1O)c1ccccc1Br | 56.4 | > 10000 | 12.5 (≈ 26.3 µM) | 25 (≈ 52.5 µM) | 6.25 (≈ 13.1 µM) | 25 (≈ 52.5 µM) |
| O=C(Nc1ccccc1)N(Cc1cc(Br)ccc1O)c1ccc(Br)cc1 | 41 | > 10000 | 6.25 (≈ 13.1 µM) | 12.5 (≈ 26.3 µM) | 12.5 (≈ 26.3 µM) | 12.5 (≈ 26.3 µM) |
| Cc1ccc(N(Cc2cc(Br)ccc2O)C(=O)Nc2ccccc2)cc1 |  |  | 50 (≈ 122 µM) | 50 (≈ 122 µM) | 12.5 (≈ 30.4 µM) | 50 (≈ 122 µM) |
| COc1ccc(N(Cc2cc(Br)ccc2O)C(=O)Nc2ccccc2)cc1 |  |  | 25 (≈ 58.5 µM) | 50 (≈ 117 µM) | 50 (≈ 117 µM) | 12.5 (≈ 29.3 µM) |
| O=C(Nc1ccccc1)N(Cc1cc(Br)cc(Br)c1O)c1ccccc1F |  |  | 50 (≈ 101 µM) | 12.5 (≈ 25.3 µM) | 50 (≈ 101 µM) | 25 (≈ 50.6 µM) |
| O=C(Nc1ccccc1)N(Cc1cc(Br)cc(Br)c1O)c1ccc(F)cc1 | 71.7 | > 10000 | 6.25 (≈ 12.6 µM) | 25 (≈ 50.6 µM) | 12.5 (≈ 25.3 µM) | 12.5 (≈ 25.3 µM) |
| O=C(Nc1ccccc1)N(Cc1cc(Br)cc(Br)c1O)c1ccccc1Cl | 51.5 | > 10000 | 6.25 (≈ 12.2 µM) | 25 (≈ 49 µM) | 50 (≈ 97.9 µM) | 12.5 (≈ 24.5 µM) |
| O=C(Nc1ccccc1)N(Cc1cc(Br)cc(Br)c1O)c1ccc(Cl)cc1 | 10.1 | > 10000 | 3.13 (≈ 6.13 µM) | 12.5 (≈ 24.5 µM) | 25 (≈ 49 µM) | 6.25 (≈ 12.2 µM) |
| O=C(Nc1ccccc1)N(Cc1cc(Br)cc(Br)c1O)c1ccccc1Br |  |  | 50 (≈ 90.1 µM) | 6.25 (≈ 11.3 µM) | 50 (≈ 90.1 µM) | 50 (≈ 90.1 µM) |
| O=C(Nc1ccccc1)N(Cc1cc(Br)cc(Br)c1O)c1ccc(Br)cc1 |  |  | 12.5 (≈ 22.5 µM) | 25 (≈ 45 µM) | 50 (≈ 90.1 µM) | 25 (≈ 45 µM) |
| Cc1ccc(N(Cc2cc(Br)cc(Br)c2O)C(=O)Nc2ccccc2)cc1 |  |  | 50 (≈ 102 µM) | 50 (≈ 102 µM) | 50 (≈ 102 µM) | 6.25 (≈ 12.8 µM) |
| COc1ccc(N(Cc2cc(Br)cc(Br)c2O)C(=O)Nc2ccccc2)cc1 |  |  | 12.5 (≈ 24.7 µM) | 25 (≈ 49.4 µM) | 50 (≈ 98.8 µM) | 50 (≈ 98.8 µM) |
| Oc1ccc(Br)cc1CNc1ccc(Cl)cc1 |  |  | 6.25 (≈ 20 µM) | 12.5 (≈ 40 µM) | 25 (≈ 80 µM) | 6.25 (≈ 20 µM) |
| NC[C@H]1O[C@H](O[C@H]2[C@H](O)[C@@H](O[C@H]3O[C@H](CO)[C@@H](O)[C@H](N)[C@H]3O)[C@H](N)C[C@@H]2N)[C@H](N)[C@@H](O)[C@@H]1O [BEKANAMYCIN] |  |  | 3.13 (≈ 6.47 µM) | 3.13 (≈ 6.47 µM) | 1.56 (≈ 3.23 µM) | 1.56 (≈ 3.23 µM) |
